Measurements taken from ChEMBL document CHEMBL3797074, “Synthesis and optimization of N-heterocyclic pyridinones as catechol-O-methyltransferase (COMT) inhibitors” (Bioorg Med Chem Lett, 2016).

Columns and labels:
[1] = molecular target: T1, Catechol O-methyltransferase (Homo sapiens, UniProt P21964); assay: Inhibition of recombinant human C-terminal His6-tagged MB-COMT expressed in Bacmid using SAM/dopamine as substrate preincubated for 2 hrs followed by substrate addition measured after 25 mins by SAC TAMRA tracer-based fluorescence polarization assay
T1 sequence (P21964 whole entry): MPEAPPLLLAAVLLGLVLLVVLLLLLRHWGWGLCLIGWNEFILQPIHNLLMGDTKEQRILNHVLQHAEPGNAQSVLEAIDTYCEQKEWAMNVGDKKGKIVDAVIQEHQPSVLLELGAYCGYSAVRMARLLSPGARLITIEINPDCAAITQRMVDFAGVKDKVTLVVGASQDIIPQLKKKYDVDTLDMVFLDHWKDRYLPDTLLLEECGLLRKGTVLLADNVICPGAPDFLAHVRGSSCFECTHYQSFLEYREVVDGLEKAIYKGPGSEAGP

[2] = molecular target: T1, Catechol O-methyltransferase; assay: Inhibition of recombinant human C-terminal His6-tagged soluble COMT transfected in Escherichia coli BL21-Gold (DE3) using SAM/dopamine as substrate preincubated for 2 hrs followed by substrate addition measured after 25 mins by SAC TAMRA tracer-based fluorescence polarization assay
[3] = molecular target: T2, Catechol O-methyltransferase (Rattus norvegicus, UniProt P22734); assay: Inhibition of recombinant rat C-terminal His10-tagged MB-COMT transfected in Escherichia coli BL21-CodonPlus(DE3)-RIPL using SAM/dopamine as substrate preincubated for 2 hrs followed by substrate addition measured after 25 mins by SAC TAMRA tracer-based fluorescence polarization assay
T2 sequence (P22734 whole entry): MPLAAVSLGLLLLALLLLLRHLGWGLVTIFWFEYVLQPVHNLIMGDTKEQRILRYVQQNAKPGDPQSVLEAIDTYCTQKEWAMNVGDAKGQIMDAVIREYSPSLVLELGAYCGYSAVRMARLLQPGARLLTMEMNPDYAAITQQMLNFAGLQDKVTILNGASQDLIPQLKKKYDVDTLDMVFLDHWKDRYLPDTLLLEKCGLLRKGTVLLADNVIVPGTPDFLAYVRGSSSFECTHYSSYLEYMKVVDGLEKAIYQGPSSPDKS

[4] = Intrinsic clearance in human hepatocytes; assay type: ADME, cell-based, Hepatocyte; conditions: read-out: CLH
[5] = Plasma clearance in rat at 0.5 mg/kg, iv; assay type: ADME, organism-based
How it was run: (§1)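 Rat PK after a single intravenous dose of 0.5 mg/kg given in DMSO. Plasma clearance, volume of distribution and half-life were derived from the plasma data.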

[6] = Intrinsic clearance in rat hepatocytes; assay type: ADME, cell-based, Hepatocyte; conditions: read-out: CLH
Rattus norvegicus [7] = assay: In vivo inhibition of MB-COMT in ip dosed rat assessed as increase in dihydroxyphenylacetic acid level in cerebrospinal fluid after 1 hr; assay type: functional, organism-based
How it was run: (§2)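 Rats were dosed intraperitoneally, and cerebrospinal fluid was collected one hour later. HVA and DOPAC levels were measured and compared with vehicle by ANOVA, with significance set at p<0.05.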

Rattus norvegicus [8] = assay: In vivo inhibition of MB-COMT in ip dosed rat assessed as decrease in homovanillic acid level in cerebrospinal fluid after 1 hr; assay type: functional, organism-based; how it was run: as §2
[9] = Plasma concentration in rat at 30 mg/kg, ip after 1 hr; assay type: ADME, organism-based
How it was run: (§3)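 Rats dosed intraperitoneally at 30 or 100 mg/kg. Plasma and cerebrospinal fluid were sampled one hour after dosing, and drug concentrations were measured in each.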

[10] = Plasma concentration in rat at 100 mg/kg, ip after 1 hr; assay type: ADME, organism-based; how it was run: as §3
Cerebrospinal fluid = assay: Drug uptake in rat cerebrospinal fluid at 30 mg/kg, ip after 1 hr; assay type: ADME, organism-based; conditions: in vivo, BLD = below limit of detection; how it was run: as §3
[11] = Drug uptake in rat cerebrospinal fluid at 100 mg/kg, ip after 1 hr; assay type: ADME, organism-based; conditions: read-out: Drug uptake; how it was run: as §3
[12] = Volume of distribution in rat at 0.5 mg/kg, iv; assay type: ADME, organism-based; conditions: in vivo; how it was run: as §1
[13] = Half life in rat at 0.5 mg/kg, iv; assay type: ADME, organism-based; conditions: in vivo; how it was run: as §1

| Structure (SMILES) | IC50 [1] | IC50 [2] | further results |
| --- | --- | --- | --- |
| O=c1ccn(-c2nc(-c3ccccn3)cs2)cc1O | > 5 µM | > 5 µM | – |
| O=c1ccn(-c2cc(-c3ccccn3)ccn2)cc1O | 0.826 µM | – | – |
| O=c1ccn(-c2cc(-c3cnn(Cc4ccccc4)c3)ccn2)cc1O | 0.0495 µM | – | IC50 [3]: 0.028 µM |
| O=c1ccn(-c2ccnc(-c3ccccc3)c2)cc1O | 0.456 µM | 2.33 µM | – |
| O=c1ccn(-c2cc(-c3ccc(Cl)c(Cl)c3)ccn2)cc1O | 0.035 µM | – | IC50 [3]: 0.027 µM; CLint scaled [4]: 17.5 L/h/kg; clearance [5]: 12 L/h/kg |
| O=c1ccn(-c2cc(-c3ccccc3)ccn2)cc1O | 0.04 µM | 3.02 µM | IC50 [3]: 0.015 µM; CLint scaled [4]: 4.44 L/h/kg; CLint scaled [6]: 26.9 L/h/kg; clearance [5]: 5.64 L/h/kg; inhibition (Rattus norvegicus [7]): Dose-dependent effect; inhibition (Rattus norvegicus [8]): Dose-dependent effect; concentration at 1 h [9]: 0.07 µM; concentration at 1 h [10]: 3.6 µM; Drug uptake (Cerebrospinal fluid): BLD; concentration at 1 h [11]: 0.41 µM; Vd [12]: 1.9 L/kg; half-life [13]: 24 min |
| O=c1ccn(-c2nccc3ccccc23)cc1O | 0.962 µM | 1.27 µM | – |
| O=c1ccn(-c2cc(-c3cccnc3)ccn2)cc1O | 0.574 µM | – | – |
| O=c1ccn(-c2ccnc(-c3ccccc3)n2)cc1O | 0.706 µM | 2.05 µM | – |
| O=c1ccn(-c2ncccc2-c2ccccc2)cc1O | > 5 µM | > 5 µM | – |
| Cc1cn2nc(-n3ccc(=O)c(O)c3)ccc2n1 | > 5 µM | 1.67 µM | – |
| O=c1ccn(-c2cc(-c3cccc(C(F)(F)F)n3)ccn2)cc1O | 0.084 µM | – | IC50 [3]: 0.011 µM |
| O=c1ccn(-c2cccc(-c3ccccc3)c2)cc1O | – | – | CLint scaled [4]: 19.2 L/h/kg; CLint scaled [6]: 35 L/h/kg; clearance [5]: 3.48 L/h/kg |
| O=c1ccn(-c2cc(-c3ccncc3)ccn2)cc1O | 0.672 µM | – | – |
| O=c1ccn(-c2cccc(-c3ccccc3)n2)cc1O | 0.128 µM | 2.58 µM | – |
| O=c1ccn(-c2nccc(-c3ccccc3)c2F)cc1O | 0.055 µM | 0.946 µM | – |
| CC(C)(C)c1nc(-c2ccnc(-n3ccc(=O)c(O)c3)c2)cs1 | 0.101 µM | – | IC50 [3]: 0.015 µM |
